High-throughput results deposited in PubChem by several laboratories.
SKKanGAS inh = S. pyogenes SKKanGAS growth inhibitors in kanamycin, primary screen, streptokinase expression inhibitor project, SKKanGAS strain, BacTiter-Glo luminescence; 6 h; inhibition, % at 7.5 µM; hit rate 1.3% among 300,000;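 active = mean replicate score, as percent of positive control median, at least 50; inconclusive = mean below 50 but one replicate at or above 50; inactive = mean and every replicate below 50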;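 also: strain carries kanamycin resistance gene driven by streptokinase promoter and grows in 40 µg/ml kanamycin; loss of luminescence reflects streptokinase promoter inhibition or plain growth inhibition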
T cruzi inh = inhibitors of intracellular T. cruzi growth, primary screen, luminescence, NIH3T3 host cells. T. cruzi beta-gal in NIH3T3, 90 h. inhibition, % (no concentration beside the values). hit rate 1.4% among 300,000. AID 1885, 2009;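 active = mean inhibition across valid replicates above about 55%, limit read from the data; inconclusive = mean below that limit but half or more replicates reach it; inactive = mean below it, under half of replicates reach it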;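 also: signal also drops with host cell toxicity which is not excluded here; higher percent means less beta-gal luminescence so fewer parasites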
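Material: NIH/3T3 host cells with β-galactosidase reporter T. cruzi; Input: 5,000 host fibroblasts per well; Medium: DMEM, 2% fetal bovine serum; Compound: 50 nL DMSO compound solution per well; Schedule: 3 h host attachment, then at least 90 h co-culture; Detection: luminescent β-galactosidase signal after 60 min lysis.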
aSyn UTR inh = MLPCN primary screen, SNCA 5' untranslated region; inhibition, % (tested at 7.5 µM); hit rate 0.82% among 300,000; alpha-synuclein 5'UTR reporter, inhibitor activity; in the data active = inhibition above about 60%; inconclusive = no clear call, values can overlap the other calls;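 also: H4 neuroglioblastoma cells stably carrying SNCA 5'UTR luciferase fusion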
Mdm2 MdmX PPI = inhibitors of human Mdm2-MdmX association, primary screen, cell-based, luminescence, split luciferase, SaOS-2, uHTS | Protein Mdm4 (Homo sapiens) + E3 ubiquitin-protein ligase Mdm2 (Homo sapiens), … | SaOS-2 split-luciferase Mdm2/MdmX complementation | inhibition, % at 8 µM | hit rate 3% among 330,000 | AID 485346, 2010;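 active = inhibition of at least 50% at 8 µM in the primary screen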
Target sequence (O15151 whole entry, looked up): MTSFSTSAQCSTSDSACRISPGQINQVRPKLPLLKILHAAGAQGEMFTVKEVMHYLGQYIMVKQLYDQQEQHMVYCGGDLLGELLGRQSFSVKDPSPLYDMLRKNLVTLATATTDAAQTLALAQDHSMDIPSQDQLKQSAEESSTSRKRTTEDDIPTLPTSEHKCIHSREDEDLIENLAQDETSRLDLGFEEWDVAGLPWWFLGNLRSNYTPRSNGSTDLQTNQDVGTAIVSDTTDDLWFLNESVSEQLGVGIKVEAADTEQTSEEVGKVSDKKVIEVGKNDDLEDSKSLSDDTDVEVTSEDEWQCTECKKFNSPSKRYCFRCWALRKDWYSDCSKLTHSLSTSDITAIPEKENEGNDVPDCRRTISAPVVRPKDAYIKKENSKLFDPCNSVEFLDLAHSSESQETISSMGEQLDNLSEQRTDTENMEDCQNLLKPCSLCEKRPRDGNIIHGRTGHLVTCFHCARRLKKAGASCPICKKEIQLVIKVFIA
Target sequence (Q00987 whole entry, looked up): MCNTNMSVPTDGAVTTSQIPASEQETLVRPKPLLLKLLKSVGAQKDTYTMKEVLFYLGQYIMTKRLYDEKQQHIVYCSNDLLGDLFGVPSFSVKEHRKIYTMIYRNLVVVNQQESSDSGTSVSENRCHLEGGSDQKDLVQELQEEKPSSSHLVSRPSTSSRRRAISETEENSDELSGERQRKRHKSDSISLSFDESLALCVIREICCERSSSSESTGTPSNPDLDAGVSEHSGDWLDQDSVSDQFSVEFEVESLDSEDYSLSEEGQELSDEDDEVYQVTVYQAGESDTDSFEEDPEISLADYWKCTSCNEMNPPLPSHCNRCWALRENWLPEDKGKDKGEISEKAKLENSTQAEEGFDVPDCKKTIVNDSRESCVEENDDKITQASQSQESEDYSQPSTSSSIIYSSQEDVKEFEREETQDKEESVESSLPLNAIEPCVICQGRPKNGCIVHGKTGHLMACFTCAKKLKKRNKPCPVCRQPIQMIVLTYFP
CSC inhib = cancer stem cell viability inhibitors, primary screen, luminescence; hit rate 1.1% among 300,000; inhibition, % at 7.5 µM; cancer stem cell-like cells viability; in the data active = inhibition above about 75%; inconclusive = no clear call, values can overlap the other calls; tested in HMLE shEcad cells
Numbers stand for hits; n = inactive; u = inconclusive; x = no result given. A selection: hits, their analogues and other compounds. The true share with any hit is near 5.4%.

SMILES | SKKanGAS inh | T cruzi inh | aSyn UTR inh | Mdm2 MdmX PPI | CSC inhib
COc1ccc(OC)c(N2C(=O)NC(=O)/C(=C/c3ccc([N+](=O)[O-])s3)C2=O)c1 | n | 65 | n | n | n
Oc1cccc2cccnc12 | 94 | n | n | x | n
C[C@]12CCC3C(CC[C@H]4C[C@@H](O)CC[C@]34C)[C@H]1C=CC2=O (stereo partly drawn) | x | x | x | n | n
CC(C)OCCCNC(=O)c1c(N)n(Cc2cccs2)c2nc3ccccc3nc12 | n | n | n | n | 118
Cc1ccc(OP(=O)(Nc2cccc(C)c2)Oc2ccc(C)cc2)cc1 | 76 | n | n | n | n
CC1=NN=C(c2ccc(N)cc2)c2cc3c(cc2C1)OCO3 | x | x | x | n | n
O=C(c1ccc(-c2ccccc2)cc1)C1CCCN(Cc2ccn[nH]2)C1 (stereo not drawn) | n | n | n | n | n
COc1ccc(CCN(C)Cc2ccc(F)cc2F)cc1OC | n | n | n | n | n
COc1cccc(-c2sc3ccccc3c2-c2ccc(OCCN3CCOCC3)cc2)c1 | x | x | x | n | 104
COC(=O)C1=C(c2ccc(S(C)(=O)=O)cc2)C[C@@H]2CC[C@H]1N2C(=O)N1CCOCC1 | n | n | n | n | n
CN1CC=C(/C=C/c2ccc(-c3ccccc3)cc2)CC1 | n | 70 | n | n | n
COc1ccc(-n2c(CN3CCOCC3)nc3ccccc3c2=O)c(OC)c1 | n | n | n | n | n
CC(C)(O)C(=O)Nc1ccc([N+](=O)[O-])c(C(F)(F)F)c1 | x | x | x | n | n
C[n+]1c2ccccc2nc2ccc(NCCO)cc21 | n | n | n | n | n
CCCCn1c(=O)c(C(=O)NCc2ccccc2)c(O)c2ccccc21 | 76 | u | n | n | u
O=c1c2ccccc2nc(/C=C/c2ccccc2F)n1-c1ccccc1O | n | n | n | n | 98
CN1CCN(c2ccc([N+](=O)[O-])c3no[n+]([O-])c23)CC1 | 104 | n | 98 | x | 104
N#CC12CNCC1CN=N2 (stereo not drawn) | n | n | n | x | n
C=CCn1cc(C=C2C(=O)NC(=O)NC2=O)c2ccccc21 | n | n | n | n | n
CC(=O)NC(Cc1ccc(N(CCCl)CCCl)cc1)C(=O)NC(C(=O)O)C(C)C (stereo not drawn) | n | n | n | n | n
CCN(CC)c1ccc(CN(C)CCc2ccc(OC)c(OC)c2)cc1 | n | 61 | n | n | n
COC(=O)C(O)(c1ccc(N=Cc2ccccc2O)c(C)c1)C(F)(F)F (stereo not drawn) | n | n | n | n | n
Nc1c(C(=O)NCc2ccco2)c2nc3ccccc3nc2n1CCN1CCCCC1 | n | 69 | n | n | n
O=C(CN1CCCC1)Nc1ccc(Cl)cc1C(=O)c1ccccc1 | n | n | n | n | 85
CCCCn1c(=O)c(C(=O)NCc2ccccc2Cl)c(O)c2ccccc21 | 50 | n | n | n | n
SMILES | SKKanGAS inh | T cruzi inh | aSyn UTR inh | Mdm2 MdmX PPI | CSC inhib
CC(C)CCn1c(N)c(C(=O)NCc2cccs2)c2nc3ccccc3nc21 | n | u | n | n | 77
CCOC(=O)C(O)(c1ccc(N(C)C(=O)COc2ccccc2)cc1)C(F)(F)F (stereo not drawn) | n | n | n | n | n
Cc1nn(-c2ccccc2)c(Cl)c1C1C(C#N)=C(N)Oc2c1c(=O)oc1ccccc21 (stereo not drawn) | 108 | n | n | n | n
NS(=O)(=O)c1ccc(N=Cc2c(O)n(C3CCCCC3)c(=O)n(C3CCCCC3)c2=O)cc1 | 51 | u | n | n | 90
CCCCCCn1c(O)c(C=NC2CCCCC2N)c(=O)[nH]c1=O (stereo not drawn) | n | n | n | n | 83
Cc1ccc(CN2CCN(Cc3ccccc3)CC2)cc1 | n | 59 | n | n | n
COc1ccc(C(=O)C2CCCN(C3CSCCSC3)C2)c(OC)c1 (stereo not drawn) | n | n | n | n | 78
CC12CC[C@H]3[C@@H](CCC4(O)C[C@H](O)CCC34/C=N/NC(=O)c3ccccc3[N+](=O)[O-])C1(O)CCC2C1=CC(=O)OC1 (stereo partly drawn) | n | n | 117 | n | n
COC(=O)[C@@H]1C[C@@]1(C)[C@@H](NP(=O)(c1ccccc1)c1ccccc1)c1ccccc1 | n | n | n | n | n
CCN(c1ccc(C(O)(C(=O)OC)C(F)(F)F)cc1)S(=O)(=O)c1ccc(C)cc1 (stereo not drawn) | n | n | n | n | n
CCCCCCC(C)(C)c1ccc([C@@H]2C[C@H](O)CC[C@H]2CCCO)c(O)c1 | x | x | x | n | 103
CCN(CC)C(=O)c1ccc(NC(=O)c2ccc(-n3cncn3)c([N+](=O)[O-])c2)cc1 | n | n | n | n | n
